Results taken from ChEMBL document CHEMBL3632544, “Acyl dihydropyrazolo[1,5-a]pyrimidinones as metabotropic glutamate receptor 5 positive allosteric modulators” (Bioorg Med Chem Lett, 2015).

Legend:
[1] = target: T1, Metabotropic glutamate receptor 5 (Homo sapiens, UniProt P41594); assay: Positive allosteric modulation of human mGlu5 expressed in HEK293 cells assessed as calcium mobilization; format: functional, cell-based
Procedure, shortened: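 Calcium mobilization read-out in HEK293 cells stably expressing human mGlu5; PAM EC50 and efficacy as % of maximal glutamate response. Mean±SEM of three or more independent determinations, each in triplicate.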
Target sequence in this assay (P41594 whole entry): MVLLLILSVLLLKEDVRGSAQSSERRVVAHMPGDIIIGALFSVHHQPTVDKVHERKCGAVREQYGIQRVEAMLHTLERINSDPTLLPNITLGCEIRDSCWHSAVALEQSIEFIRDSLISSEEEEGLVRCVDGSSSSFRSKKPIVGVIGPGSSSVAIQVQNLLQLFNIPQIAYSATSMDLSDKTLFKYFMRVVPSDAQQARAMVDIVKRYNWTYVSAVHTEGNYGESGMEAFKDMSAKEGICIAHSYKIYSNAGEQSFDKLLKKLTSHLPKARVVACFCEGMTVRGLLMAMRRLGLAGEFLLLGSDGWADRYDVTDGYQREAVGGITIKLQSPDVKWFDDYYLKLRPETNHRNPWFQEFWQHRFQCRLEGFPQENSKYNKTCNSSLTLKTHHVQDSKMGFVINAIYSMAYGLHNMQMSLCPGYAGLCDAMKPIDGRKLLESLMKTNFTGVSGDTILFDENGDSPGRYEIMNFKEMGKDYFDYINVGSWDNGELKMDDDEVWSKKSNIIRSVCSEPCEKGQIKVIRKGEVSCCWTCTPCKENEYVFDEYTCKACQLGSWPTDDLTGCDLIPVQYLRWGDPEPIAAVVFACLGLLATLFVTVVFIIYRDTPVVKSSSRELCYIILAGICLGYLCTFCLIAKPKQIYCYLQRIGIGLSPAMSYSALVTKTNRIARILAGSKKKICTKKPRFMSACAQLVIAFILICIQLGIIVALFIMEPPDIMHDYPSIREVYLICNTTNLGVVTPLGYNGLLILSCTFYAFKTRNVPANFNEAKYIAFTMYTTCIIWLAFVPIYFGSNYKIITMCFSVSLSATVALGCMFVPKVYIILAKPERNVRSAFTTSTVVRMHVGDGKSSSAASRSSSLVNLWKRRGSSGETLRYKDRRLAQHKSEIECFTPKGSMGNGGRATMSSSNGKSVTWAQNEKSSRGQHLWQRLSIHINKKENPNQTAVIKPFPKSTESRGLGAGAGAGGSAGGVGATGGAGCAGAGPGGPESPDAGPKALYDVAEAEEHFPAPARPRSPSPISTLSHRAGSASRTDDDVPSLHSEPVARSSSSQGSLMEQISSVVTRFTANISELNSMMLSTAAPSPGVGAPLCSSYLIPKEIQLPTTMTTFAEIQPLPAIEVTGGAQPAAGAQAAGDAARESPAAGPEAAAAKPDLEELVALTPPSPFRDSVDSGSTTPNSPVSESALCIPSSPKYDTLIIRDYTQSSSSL

[2] = target: T1, Metabotropic glutamate receptor 5; assay: Positive allosteric modulation of human mGlu5 expressed in HEK293 cells assessed as calcium mobilization relative to glutamate; format: functional, cell-based
Procedure, shortened: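 Calcium mobilization in HEK293 cells expressing human mGlu5, reported as EC50 and % Glu Max. Mean±SEM of three or more independent determinations, each run in triplicate.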
Target sequence in this assay (P41594 21-1212 limits assumed): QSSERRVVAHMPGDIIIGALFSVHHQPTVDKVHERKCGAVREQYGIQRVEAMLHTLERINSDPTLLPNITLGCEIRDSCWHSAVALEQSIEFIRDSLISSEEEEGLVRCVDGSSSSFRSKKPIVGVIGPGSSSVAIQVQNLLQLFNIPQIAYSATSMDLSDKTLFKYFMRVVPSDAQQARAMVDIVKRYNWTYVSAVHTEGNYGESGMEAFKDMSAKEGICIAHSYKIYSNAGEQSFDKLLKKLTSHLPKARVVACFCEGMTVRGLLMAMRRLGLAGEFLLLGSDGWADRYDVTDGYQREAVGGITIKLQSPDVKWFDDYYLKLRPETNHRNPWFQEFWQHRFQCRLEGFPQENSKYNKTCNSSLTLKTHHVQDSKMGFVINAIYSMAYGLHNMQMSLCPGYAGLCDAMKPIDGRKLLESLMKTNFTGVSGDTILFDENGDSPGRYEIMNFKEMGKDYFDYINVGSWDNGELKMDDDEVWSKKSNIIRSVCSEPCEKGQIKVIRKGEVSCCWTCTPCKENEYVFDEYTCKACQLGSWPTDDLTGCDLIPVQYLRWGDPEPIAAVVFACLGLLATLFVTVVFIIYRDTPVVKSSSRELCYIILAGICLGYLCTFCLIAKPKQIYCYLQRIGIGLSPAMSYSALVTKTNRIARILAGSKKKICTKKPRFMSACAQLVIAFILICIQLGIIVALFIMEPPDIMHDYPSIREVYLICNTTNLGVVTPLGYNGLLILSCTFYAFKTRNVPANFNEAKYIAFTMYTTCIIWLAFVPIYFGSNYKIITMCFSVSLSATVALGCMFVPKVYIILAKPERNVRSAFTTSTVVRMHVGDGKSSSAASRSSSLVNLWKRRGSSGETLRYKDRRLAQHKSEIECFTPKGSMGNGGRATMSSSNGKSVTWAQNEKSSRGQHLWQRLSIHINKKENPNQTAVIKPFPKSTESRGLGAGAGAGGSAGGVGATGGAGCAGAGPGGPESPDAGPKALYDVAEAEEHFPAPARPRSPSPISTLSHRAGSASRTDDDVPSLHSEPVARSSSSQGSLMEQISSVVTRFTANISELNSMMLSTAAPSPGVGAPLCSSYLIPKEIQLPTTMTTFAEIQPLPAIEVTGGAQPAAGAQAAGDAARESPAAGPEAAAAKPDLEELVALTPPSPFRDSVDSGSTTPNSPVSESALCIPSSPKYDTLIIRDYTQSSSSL

Plasma [3] = assay: Fraction unbound in human plasma; format: ADME, cell-free
Procedure, shortened: (§1)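 Plasma protein binding measured in human and rat plasma; readout is fraction unbound.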

Plasma [4] = assay: Fraction unbound in rat plasma; format: ADME, cell-free; procedure, shortened: as §1
[5] = Plasma clearance in Sprague-Dawley rat at 0.2 mg/kg, iv; format: ADME, organism-based
Plasma [6] = assay: Stability in rat plasma after 4 hrs; format: ADME, cell-free
Procedure, shortened: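 Compound incubated in rat plasma at 37 °C for 4 h; stability assessed.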

[7] = Stability in simulated gastric fluid for 1 hr; format: physicochemical; settings: simulated gi fluid
Procedure, shortened: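 Incubation in simulated gastric fluid at 37 °C for 1 h; decomposition of the external amide assessed.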

[8] = Stability in beta cyclodextrin at pH 6 upto 5 days; format: physicochemical; settings: buffer, pH 6, 120 h
Procedure, shortened: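 Stability of the compound formulated at 4 mg/mL in 20% β-cyclodextrin vehicle, pH 6, monitored for up to five days; percent decomposition of the amide determined.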

SMILES	EC50 ([1]; read-out: EC50)	%max [2]	further results
CC(=O)N1CCCn2nc(COc3ccc(F)cc3)cc21	> 10 µM	56%	
O=C(Cc1ccccc1)N1CCCn2nc(COc3ccccc3)cc21	0.378 µM	72%	EC50 ([1]; read-out: pEC50 (converted)): 0.372 µM
CC(=O)N1CCCn2nc(COc3cccc(F)c3)cc21	0.266 µM	58%	EC50 ([1]; read-out: pEC50 (converted)): 0.24 µM
CC(=O)N1CCCn2nc(COc3ccccc3F)cc21	2.37 µM	60%	Fu (Plasma [3]): 0.17; Fu (Plasma [4]): 0.24; clearance [5]: 103 mL/min/kg; Stability (Plasma [6]): Stable; Stability [7]: Stable; Stability [8]: Stable
CC(=O)N1c2cc(COc3ccccc3)nn2CCC1C (stereo not drawn)	0.794 µM	67%	
O=C(c1ccc(F)cc1)N1CCCn2nc(COc3ccccc3)cc21	0.596 µM	63%	
O=C(c1ccccc1)N1CCCn2nc(COc3ccccc3)cc21	0.61 µM	63%	
O=C(c1ccccc1F)N1CCCn2nc(COc3ccccc3)cc21	1.13 µM	62%	
CC(=O)N1CCCn2nc(C[S+]([O-])c3ccccc3)cc21 (stereo not drawn)		< 15%	EC50 ([1]; hek293): Not Active; EC50 ([1]; read-out: pEC50 (converted)): > 31.6 µM
O=C(C1CCC1)N1CCCn2nc(COc3ccccc3)cc21	1.22 µM	41%	
O=C(C1CCCC1)N1CCCn2nc(COc3ccccc3)cc21	1.75 µM	41%	
CC(=O)N1CCCn2nc(CN3CCc4ccccc43)cc21		< 15%	EC50 ([1]; hek293): Not Active; EC50 ([1]; read-out: pEC50 (converted)): > 31.6 µM
CC(=O)N1c2cc(COc3ccccc3)nn2CCC1c1ccccc1 (stereo not drawn)	5.37 µM	38%	
O=C(c1ccccn1)N1CCCn2nc(COc3ccccc3)cc21	> 10 µM	44%	
CCC(=O)N1CCCn2nc(COc3ccccc3)cc21	0.332 µM	48%	
CC(=O)N1CCCn2nc(COc3cc(F)cc(C#N)c3)cc21	> 10 µM	39%	
CC(=O)N1CCCn2cc(COc3ccccc3)nc21			EC50 ([1]; hek293): Not Active
CC(=O)N1CCCn2nc(CSc3ccccc3)cc21	3.9 µM	39%	
O=C(c1ccc(Cl)cc1)N1CCCn2nc(COc3ccccc3)cc21	0.39 µM	68%	
CC(=O)N1CCCn2nc(COc3ccncc3)cc21		< 15%	EC50 ([1]; hek293): Not Active; EC50 ([1]; read-out: pEC50 (converted)): > 31.6 µM
CC(=O)N1CCCn2nc(COc3ccccc3)nc21	3.4 µM		

SMILES	EC50 ([1]; read-out: EC50)	%max [2]	further results
CC(=O)N1CCCn2nc(CN3CCCc4ccccc43)cc21	> 10 µM	48%	
CC(=O)N1CCCn2nc(CNc3ccccc3)cc21	> 10 µM	20%	
CC(C)(C)C(=O)N1CCCn2nc(COc3ccccc3)cc21	0.882 µM	64%	
O=C(c1cccc(F)c1)N1CCCn2nc(COc3ccccc3)cc21	0.591 µM	61%	
CC(=O)N1CCCn2nc(COc3cccnc3)cc21		< 15%	EC50 ([1]; hek293): Not Active; EC50 ([1]; read-out: pEC50 (converted)): > 31.6 µM
O=C(c1ccco1)N1CCCn2nc(COc3ccccc3)cc21		< 15%	EC50 ([1]; hek293): Not Active; EC50 ([1]; read-out: pEC50 (converted)): > 31.6 µM
CC(=O)N1CCCn2nc(CN(C)c3ccccc3)cc21	0.7 µM	74%	Fu (Plasma [3]): 0.46; Fu (Plasma [4]): 0.35
O=C(c1nccs1)N1CCCn2nc(COc3ccccc3)cc21	0.257 µM	24%	
CC(=O)N1CCCn2nc(CN3CCOc4ccccc43)cc21	0.725 µM	67%	Fu (Plasma [3]): 0.35; Fu (Plasma [4]): 0.43
CC(=O)N1CCCc2nc(COc3ccccc3)cn21	0.78 µM		Stability (Plasma [6]): Unstable
CC(=O)N1CCCc2nc(COc3ccccc3)oc21	1.34 µM		Stability (Plasma [6]): Unstable
CC(=O)N1CCCn2nc(CN(C)C3C4CC3C4)cc21 (stereo not drawn)		< 15%	EC50 ([1]; hek293): Not Active; EC50 ([1]; read-out: pEC50 (converted)): > 31.6 µM
CC(=O)N1CCCc2nc(COc3ccccc3)sc21	0.888 µM		
CC(=O)N1CCCn2nc(CS(=O)(=O)c3ccccc3)cc21		< 15%	EC50 ([1]; hek293): Not Active; EC50 ([1]; read-out: pEC50 (converted)): > 31.6 µM
CC(=O)N1CCCn2nc(COc3ccccc3)c(F)c21	3.24 µM		
CC(=O)N1CCCn2nc(COc3cc(F)cc(F)c3)cc21	1.27 µM	63%	
O=C(C1CC1)N1CCCn2nc(COc3ccccc3)cc21	0.559 µM	61%	EC50 ([1]; read-out: pEC50 (converted)): 0.525 µM
O=C(c1ccno1)N1CCCn2nc(COc3ccccc3)cc21	2.78 µM	22%	
O=C(c1ccncc1)N1CCCn2nc(COc3ccccc3)cc21	> 10 µM	51%	
CC(C)C(=O)N1CCCn2nc(COc3ccccc3)cc21	1.71 µM	59%	
